High-throughput results from PubChem BioAssay.
ABCB1 inh – inhibitors of human ABCB1 transporter, ABCG2 counter-screen. AID 1326. CCRF-Adr cells, JC-1 efflux, flow cytometry. inhibition, % at 6.6 µM. actives 0.067% (n = 190,000). P08183; in the data active = inhibition above about 40%;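 also: 0% = vehicle and 100% = reference inhibitor; higher value means more JC-1 retained so stronger ABCB1 efflux block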
ABCG2 inh – human ABCG2 inhibition, ABCB1 as counter-screen. IgMXP3 cells, JC-1 efflux, flow cytometry. Q9UNQ0. inhibition, % at 6.6 µM. actives 0.1% (n = 190,000);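 active = inhibition above 80%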;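 also: 0% = DMSO and 100% = nicardipine control wells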
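System: two drug-resistant human cell lines, ABCG2 and ABCB1; controls: nicardipine high and DMSO low controls; times: 10 min exposure at 25 °C with rotation, no wash; detection: flow cytometry of retained JC-1 fluorescence; read-out basis: percent efflux inhibition, scaled nicardipine 100% to DMSO 0%; doses: one concentration, 6.6 µM final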
WT yeast gro inh – growth inhibition of WT yeast, mitochondrial fusion screen. mitochondrial fusion phenotypic screen, WT strain. inhibition, % at 10 µM. actives 2.1% (n = 190,000). AID 1362; in the data active = inhibition above about 58%; tested in S. cerevisiae
Lmaj promast – Leishmania major promastigote growth inhibition; AID 1063; inhibition, % at 10 µM; Leishmania major promastigotes, resazurin fluorescence viability; actives 9% (n = 200,000); in the data active = inhibition above about 50%;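 also: promastigotes grown with compound for 44 hours at 28 °C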
RAM inhibit – inhibitors of the yeast RAM network; S. cerevisiae dse1pr::URA3 reporter, 5-FOA growth OD615, 2 d; analog-sensitive cbk1-as2 kinase mutant strain; inhibition, % at 50 µM; actives 1.8% (n = 190,000);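 active = inhibition above a set limit, 3 SD over mean compound inhibition, cut at about 8.4% in these data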;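 also: 0% = DMSO-only wells with no growth and 100% = 10 µM 1-NA-PP1 full growth; inhibition rescues growth on 5-FOA so higher OD means more RAM inhibition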
* marks the source's active call; other numbers are inactive results; . = not tested or not shown. In the library only some 12% were active in any assay of this set; here they are far more common.

SMILES	ABCB1 inh	ABCG2 inh	WT yeast gro inh	Lmaj promast	RAM inhibit
CC1CN(c2oc(Cc3cccc4ccccc34)nc2C#N)CC(C)O1 (stereo not drawn)	2	4	61*	18	9.9*
CCn1nc(C)c(C(=O)Nc2cc(Oc3cc(C)cc(C)c3)cc([N+](=O)[O-])c2)c1C	2	11	69*	10	2
COc1ccc(S(=O)(=O)N(CC(=O)O)c2ccc(C)cc2)cc1	0	0	-22	-6	1
OC(CNc1ccccc1)COc1ccc(OCC(O)CNc2ccccc2)cc1 (stereo not drawn)	0	0	16	66*	3
Cc1ccc(N(CC(O)Cn2c3ccccc3c3ccccc32)S(C)(=O)=O)cc1 (stereo not drawn)	1	3	40	41	4
Nc1c(C(=O)NCc2ccc(F)cc2)c2nc3ccccc3nc2n1CCCN1CCOCC1	1	4	7	100*	6
CCC(=O)N1CCc2cc(S(=O)(=O)NC(CC(C)C)C(=O)N3CCc4ccccc43)ccc21 (stereo not drawn)	6	5	-7	100*	6
O=C(C1CC1)N1CCc2cc(Br)cc(S(=O)(=O)NCCCN3CCCC3)c21	0	1	-1	99*	0
COc1cc(NC2=Nc3cccc4cccc2c34)cc(OC)c1OC	2	8	29	56*	3
O=C(Nc1nnc(CCS(=O)(=O)c2ccc3ccccc3c2)s1)c1ccc([N+](=O)[O-])cc1	0	-1	-2	35	8.4*
O=C(NCc1cccnc1)c1cc(Sc2cccc(Cl)c2)nc2ccccc12	.	1	0	68*	-2
Cc1cc(Nc2ccccc2Cl)n2nnnc2n1	0	1	-7	87*	0
O=C(COC(=O)CCc1nc2ccccc2c(=O)[nH]1)NC(=O)NC1CCCC1	1	8	-10	53*	0
CCN(CC)S(=O)(=O)c1ccc(N=NC2=C(O)CC(C)(C)CC2=O)cc1	1	6	16	80*	0
COC(=O)c1[nH]c2ccc(C)cc2c1NC(=O)C(C)N1CCN(C2CCCCC2)CC1 (stereo not drawn)	2	3	1	37	-1
CCCC(=O)Nc1ccc(Cl)c(NC(=S)NC(=O)C(C)C)c1	0	4	-5	100*	3
C=C(C)Cn1c(SCC(=O)N/N=C/c2cccc(O)c2)nc2ccccc2c1=O	0	0	-13	5	0
COc1ccc2[nH]cc(S(=O)(=O)c3ccc(C)cc3)c2c1	0	-1	-2	0	-1
Cc1ccc(NC(=O)CN(C)C(=O)c2n[nH]c(=O)c3ccccc23)cc1	0	1	6	-5	1
Cc1ccc(N(CCC(=O)Nc2nnc(C3CC3)s2)S(=O)(=O)c2ccccc2)cc1	8	10	1	53*	1
NS(=O)(=O)c1ccc(NC(=O)c2ccc(S(=O)(=O)N3CCc4ccccc43)cc2)cc1	-1	-1	3	-7	5
O=C(NC(=S)Nc1ccc(Cl)cn1)C(c1ccccc1)c1ccccc1	0	0	72*	1	4
Cc1cc(NC(c2cccnc2)c2ccc3cccnc3c2O)no1 (stereo not drawn)	0	0	0	99*	0
COc1ccc(N(C(=O)c2cnccn2)C(C(=O)NC2CCCCC2)c2ccc(O)cc2)cc1 (stereo not drawn)	1	3	-2	-3	0
NC(=O)N/N=C/C=C/c1ccccc1	0	2	1	4	1
SMILES	ABCB1 inh	ABCG2 inh	WT yeast gro inh	Lmaj promast	RAM inhibit
COc1cccc(NC(=O)N2CCC(N3CCCCC3)CC2)c1	0	0	-13	-1	1
Cc1ccc(O)c(C2=NOC(O)(C(F)(F)F)C2)c1 (stereo not drawn)	1	1	-13	-5	1
Cc1ccccc1CSc1ccc(-c2ccc3c(c2)OCO3)nn1	1	6	35	37	7
CNc1ccc(/C=C/C(=O)c2ccc(C)cc2)cc1[N+](=O)[O-]	1	9	-10	24	7
Cc1ccc(OCC(O)Cn2c(=N)n(CCN3CCOCC3)c3ccccc32)cc1 (stereo not drawn)	1	2	.	5	2
CC1CCCCC1NC1=NCCCS1 (stereo not drawn)	0	1	3	5	1
Cc1cc(C)c2cc(CN(CCN(C)C)C(=O)Nc3ccccc3Cl)c(=O)[nH]c2c1	0	1	7	58*	0
O=C(c1ccc(Cl)c(Cl)c1)c1cnc(Nc2ccccc2)s1	0	1	87*	-13	6
N#C/C(=C/c1ccc(CNS(=O)(=O)c2ccccc2)o1)C(=O)NCc1ccccc1	1	6	-9	4	3
CC1CCN(CCCCOc2ccc(Br)cc2)CC1	1	5	1	99*	0
CCOC(=O)/C(=C\c1ccc(OC(F)F)cc1)C1=Nn2c(nnc2-c2ccc(Cl)cc2)SC1	2	4	71*	100*	3
COc1cccc(CC2(CO)CCCN(Cc3ccc(CO)o3)C2)c1 (stereo not drawn)	0	0	2	3	2
COC(=O)C1=C(C)NC(C)=C(C(=O)OC)C1c1cn(-c2ccccc2)nc1-c1ccco1	2	3	.	64*	3
CCCn1c(=N)n(CC(=O)c2ccc([N+](=O)[O-])cc2)c2ccccc21	0	2	26	64*	5
Cc1ccc(-n2c(N)c(S(=O)(=O)c3ccccc3)c3nc4ccccc4nc32)cc1	1	8	15	57*	8
Clc1ccc(CSc2nnc(-c3ccncc3)o2)c(Cl)c1	1	4	76*	-4	2
O=C(CCCN1C(=O)c2ccccc2C1=O)Nc1ccc2c(c1)OCCO2	4	18	6	-6	1
COc1ccc(NS(=O)(=O)c2ccc(N3CCCC3=O)cc2)cn1	-1	-3	-15	-2	0
Cc1cc(C(=O)CN2CCCC2)c(C)n1-c1ccc(Cl)cc1	1	2	1	53*	1
O=C(Cn1c(=O)oc2cc(S(=O)(=O)N3CCCC3)ccc21)N1CCN(C2CCCCC2)CC1	0	0	-6	85*	2
O=C(Cc1ccccc1[N+](=O)[O-])NCCSCc1c(F)cccc1Cl	1	2	7	-6	5
O=C(CSCC(=O)N1CCCCC1)OCC(=O)c1c[nH]c2ccccc12	0	2	-10	0	3
Cc1cccc(OCC(=O)Nc2nc3ccc([N+](=O)[O-])cc3s2)c1C	0	-1	65*	-4	5
Cc1cnc(NC(=O)C(C)N2CCN(C)CC2)s1 (stereo not drawn)	0	0	-21	-6	0
CCCCCC(=O)Nc1nc(C)c(-c2csc(Nc3ccccc3OC)n2)s1	0	-1	49	73*	2
CC(C)OP(=O)(OC(C)C)C(Nc1ccccc1)c1ccccc1C(F)(F)F (stereo not drawn)	5	8	55	94*	4
FC(F)(Cl)c1nnc2ccc(Sc3ccccn3)nn12	0	1	-4	3	1
CN(C1=C(NC(=O)c2ccc(Cl)cc2)C(=O)c2ccccc2C1=O)c1ccccc1	-1	13	73*	64*	6
